Source: ChEMBL document CHEMBL1149023, “Quinone-methide triterpenes and salaspermic acid from Kokoona ochracea” (1994)
Values after ≈ are worked out from the molar mass of the structure shown.

How the values were obtained:
[1] = Cytotoxicity against human KBV1 cells after 72 hrs by sulforhodamine B assay in absence of vinblastine; type: functional; settings: KB-V1, 72 h, read-out: ED50 (the source's name)
MEL-2 (Homo sapiens) = test: Cytotoxicity against human MEL-2 cells after 72 hrs by sulforhodamine B assay; settings: MEL-2, 72 h, read-out: ED50 (the source's name)
HT-1080 = test: Cytotoxicity against human HT1080 cells after 48 hrs by sulforhodamine B assay; type: functional; settings: HT-1080, 48 h, read-out: ED50 (the source's name)
Summary of the method: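 HT-1080 was kept in MEME with 1% NAA and 10% heat-inactivated FBS. Cells were treated in triplicate at 4 concentrations (0.16–20 µg/ml), final DMSO 0.5%, for 48 h at 37° in 5% CO2. They were fixed with cold 50% TCA and stained with sulforhodamine B; OD was read at 515 nm. ED50 was taken against DMSO-only controls.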

[2] = Cytotoxicity against human BC1 cells after 72 hrs by sulforhodamine B assay; type: functional; settings: BC1, 72 h, read-out: ED50 (the source's name)
Summary of the method: (§1)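 Cells went in triplicate into 4 concentrations (0.16–20 µg/ml) from DMSO stock, final DMSO 0.5% v/v, for 72 h at 37° in 5% CO2. Cells were fixed with cold 50% TCA and stained with 0.4% sulforhodamine B in 1% HOAc. Bound dye was dissolved in 10 mM Tris base and read at 515 nm. ED50 came from the averaged data as percent of DMSO controls. LNCaP and ZR-75-1 were kept in phenol red-free RPMI with hormone-free FBS plus 0.1 nM testosterone or estradiol, respectively.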

A-431 = test: Cytotoxicity against human A431 cells after 72 hrs by sulforhodamine B assay; type: functional; settings: A-431, 72 h, read-out: ED50 (the source's name); summary of the method: as §1
[3] = Cytotoxicity against human U373 cells after 96 hrs by sulforhodamine B assay; type: functional, U-373MG ATCC; settings: U373 MG, read-out: ED50 (the source's name)
Summary of the method: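 U373 cells were treated in triplicate at 4 concentrations (0.16–20 µg/ml), final DMSO 0.5%, for 96 h at 37° in 5% CO2. Cells were fixed with cold 50% TCA, stained with 0.4% sulforhodamine B in 1% HOAc, and the dye was solubilized in 10 mM Tris. OD was read at 515 nm and ED50 was taken from percent of DMSO control.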

P388 = test: Cytotoxicity against mouse P388 cells after 48 hrs by sulforhodamine B assay; type: functional; settings: P388, 48 h, read-out: ED50 (the source's name)
Summary of the method: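 Murine P-388 was kept in Fisher's medium with 10% heat-inactivated FBS. Cells were exposed in triplicate to 4 concentrations (0.16–20 µg/ml), final DMSO 0.5%, for 48 h at 37° in 5% CO2. They were fixed with cold 20% TCA, stained with 0.4% sulforhodamine B, and read at 515 nm. ED50 was taken relative to DMSO controls.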

KB = test: Cytotoxicity against human KB cells after 72 hrs by sulforhodamine B assay; type: functional; settings: read-out: ED50 (the source's name); summary of the method: as §1
ZR-75-1 = test: Cytotoxicity against human ZR-75-1 cells after 72 hrs by sulforhodamine B assay; type: functional; settings: ZR-75-1, 72 h, read-out: ED50 (the source's name); summary of the method: as §1
Lu1 = test: Cytotoxicity against human Lu1 cells after 72 hrs by sulforhodamine B assay; type: functional; settings: Lu1, 72 h, read-out: ED50 (the source's name); summary of the method: as §1
[4] = Cytotoxicity against human KBV1 cells after 72 hrs by sulforhodamine B assay in presence of vinblastine; type: functional; settings: KB-V1, 72 h, read-out: ED50 (the source's name)
Col2 = test: Cytotoxicity against human Col2 cells after 72 hrs by sulforhodamine B assay; settings: Col2, 72 h, read-out: ED50 (the source's name)
LNCaP = test: Cytotoxicity against human LNCAP cells after 72 hrs by sulforhodamine B assay; type: functional; settings: read-out: ED50 (the source's name); summary of the method: as §1

Row | SMILES | EC50 [1] | EC50 (MEL-2 (Homo sapiens)) | EC50 (HT-1080) | EC50 [2] | EC50 (A-431) | EC50 [3] | EC50 (P388) | EC50 (KB) | EC50 (ZR-75-1) | EC50 (Lu1) | EC50 [4] | EC50 (Col2) | EC50 (LNCaP)
1 | COC(=O)[C@]1(C)CC[C@]2(C)CC[C@]3(C)[C@H]4CC[C@@]56CO[C@@](O)(CC[C@H]5[C@]4(C)CC[C@@]3(C)[C@@H]2C1)[C@@H]6C [SALASPERMIC ACID METHYL ESTER] | > 20 µg/mL | > 20 µg/mL | > 20 µg/mL | > 20 µg/mL | > 20 µg/mL | > 20 µg/mL | > 5 µg/mL | > 20 µg/mL | > 20 µg/mL | > 20 µg/mL | > 20 µg/mL | > 20 µg/mL | > 20 µg/mL
2 | C[C@@H]1[C@@]23CC[C@H]4[C@@](C)(CC[C@@]5(C)[C@@H]6C[C@](C)(C(=O)O)CC[C@]6(C)CC[C@]45C)[C@@H]2CC[C@@]1(O)OC3 [SALASPERMIC ACID] | > 20 µg/mL | > 20 µg/mL | > 20 µg/mL | > 20 µg/mL | > 20 µg/mL | > 20 µg/mL | > 5 µg/mL | > 20 µg/mL | > 20 µg/mL | > 20 µg/mL | > 20 µg/mL | > 20 µg/mL | > 20 µg/mL
3 | CC1=C(O)C(=O)C=C2C1=CC=C1[C@@]2(C)CC[C@@]2(C)[C@@H]3C[C@@H](C)C(=O)C[C@]3(C)CC[C@]12C [TINGENONE] | 0.4 µg/mL (≈ 0.951 µM) | 0.2 µg/mL (≈ 0.476 µM) | 0.7 µg/mL (≈ 1.66 µM) | 0.3 µg/mL (≈ 0.713 µM) | 0.4 µg/mL (≈ 0.951 µM) | 0.6 µg/mL (≈ 1.43 µM) | 0.1 µg/mL (≈ 0.238 µM) | 0.9 µg/mL (≈ 2.14 µM) | 0.2 µg/mL (≈ 0.476 µM) | 0.6 µg/mL (≈ 1.43 µM) | 0.5 µg/mL | 0.2 µg/mL (≈ 0.476 µM) | 0.7 µg/mL (≈ 1.66 µM)
4 | CC1=C(O)C(=O)C=C2C1=CC=C1[C@@]2(C)CC[C@@]2(C)[C@@H]3C[C@@](C)(O)C(=O)C[C@]3(C)CC[C@]12C | 3 µg/mL (≈ 6.87 µM) | 1.5 µg/mL (≈ 3.44 µM) | 2.1 µg/mL (≈ 4.81 µM) | 0.9 µg/mL (≈ 2.06 µM) | 1.1 µg/mL (≈ 2.52 µM) | 0.8 µg/mL (≈ 1.83 µM) | 2 µg/mL (≈ 4.58 µM) | 1.7 µg/mL (≈ 3.89 µM) | 1 µg/mL (≈ 2.29 µM) | 2.2 µg/mL (≈ 5.04 µM) | 3.3 µg/mL | 5.8 µg/mL (≈ 13.3 µM) | 1 µg/mL (≈ 2.29 µM)
5 | CC1=C(O)C(=O)C=C2C1=CC=C1[C@@]2(C)CC[C@@]2(C)[C@@H]3C[C@](C)(C(=O)O)CC[C@]3(C)CC[C@]12C [CELASTROL] | 2.4 µg/mL (≈ 5.33 µM) | 0.6 µg/mL (≈ 1.33 µM) | 0.5 µg/mL (≈ 1.11 µM) | 0.3 µg/mL (≈ 0.666 µM) | 0.6 µg/mL (≈ 1.33 µM) | 0.4 µg/mL (≈ 0.888 µM) | 3.5 µg/mL (≈ 7.77 µM) | 1.2 µg/mL (≈ 2.66 µM) | 0.4 µg/mL (≈ 0.888 µM) | 1.3 µg/mL (≈ 2.88 µM) | 1.7 µg/mL | 2.3 µg/mL (≈ 5.1 µM) | 0.3 µg/mL (≈ 0.666 µM)
6 | COC(=O)[C@]1(C)CC[C@]2(C)CC[C@]3(C)[C@H]4CC[C@]5(COC(C)=O)[C@@H](C)C(=O)CC[C@H]5[C@]4(C)CC[C@@]3(C)[C@@H]2C1 | 9.8 µg/mL (≈ 18.5 µM) | > 20 µg/mL | 10 µg/mL (≈ 18.9 µM) | > 20 µg/mL | 5.2 µg/mL (≈ 9.83 µM) | > 20 µg/mL | > 5 µg/mL | 10.1 µg/mL (≈ 19.1 µM) | 6.2 µg/mL (≈ 11.7 µM) | 11.9 µg/mL (≈ 22.5 µM) | 12 µg/mL | > 20 µg/mL | 11.8 µg/mL (≈ 22.3 µM)
